# Source: PubChem BioAssay
# Values without a mark were called inactive. Inconclusive results are not listed. Active and inactive are the calls of the source.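 How the source made its calls, unless noted: active means RAM network inhibition above 8.4% in each of two replicates, 3 SD over the compound average; inconclusive means above 8.4% inhibition in only one replicate; inactive means 8.4% inhibition or less in each replicate.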
# Experiments:
# [1] = S. cerevisiae growth inhibition in permissive medium (OD615), pilot counter-assay for S. cerevisiae lifespan shortening project, permissive growth control (AID 705;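 active means growth inhibition above 25% in both replicates, a cutoff set 3 SD above the mean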); details: OD615, 24 h, at 10 µM, stronger effect = higher value
# Summary of the method: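 Test system: Saccharomyces cerevisiae strain carrying genetically modified DeaD replicative-lifespan system; buffer or medium: SC raffinose/galactose permissive medium; dosing: one dose 10 µM, DMSO 0.25% final; times: 24 h exposure, 30 °C; measured by: OD at 615 nm; read-out basis: growth inhibition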
# [2] = S. cerevisiae growth inhibition in restrictive medium, OD615, pilot screen, restrictive growth control, yeast lifespan reduction project (AID 706;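 active means growth inhibition above a set limit, 3 SD over mean compound inhibition, in both replicates, cut at about 43% in these data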;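 further: modified DeaD lifespan yeast strain shifted to restrictive glucose medium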); details: OD615, 48 h, at 10 µM, stronger effect = higher value
# Summary of the method: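 material = engineered S. cerevisiae DeaD strain | buffer or medium = glucose-based CSMM-D restrictive medium | dosing = one concentration, 10 µM final, 0.25% DMSO | schedule = 4 h pre-growth plus 48 h compound exposure, 30 °C | detection = OD615 absorbance reading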
# [3] = doxorubicin toxicity protection in MRP-1 cells – H69AR cells, CellTiter-Glo, duplicate, MRP-1 activator project, pilot screen (AID 807;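 active means viability increase at or above a cutoff of the median across tested compounds plus 3 SD, cut at about 8.5% in these data, passing the limit was not always enough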;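 further: compound pretreatment 18-22 h then 72 h combined with doxorubicin; 0% = doxorubicin alone and 100% = vehicle without doxorubicin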); details: H69AR viability with doxorubicin, CellTiter-Glo luminescence; at 10 µM; stronger effect = higher value
# [4] = viability of HCT116 without oncogenic beta-catenin – human colon tumor cells, pilot screen (AID 823;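 active means cell viability at or below a set limit in both duplicate runs, the limit being the all-compound median minus 4 SD, cut at about 23% in these data, passing the limit was not always enough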;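 further: 0% = wells killed by 20 µM Hyamine and 100% = untreated DMSO cell wells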); details: HCT116 beta-catenin knockout viability, CellTiter-Glo, 60 h; at 10 µM; stronger effect = lower value
# [5] = viability of PTEN-null HCT116 cells – cell-based, HCT116 clonal line, CellTiter-Glo, pilot screen (AID 824;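 active means viability at or below 27.92% in each of two runs, the all-compound median minus 4 SD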;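 further: 0% = 20 µM Hyamine control and 100% = vehicle cell control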); details: HCT116 PTEN-deleted viability, 60 h, at 10 µM, stronger effect = lower value
# [6] = RAM pathway blockade in budding yeast – dse1pr::URA3 reporter, 5-FOA selection, pilot screen (AID 869;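 active means inhibition over a set limit, the all-compound mean plus 3 SD, in both replicate runs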;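 further: 0% = DMSO wells with no growth and 100% = 10 µM 1-NA-PP1 with full growth; RAM network block rescues cells from 5-FOA so hits raise OD615 growth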); details: S. cerevisiae dse1pr::URA3 5-FOA growth, OD615, 2 d; at 10 µM; stronger effect = higher value; strain carries analog-sensitive mutant Cbk1 kinase
# [7] = RAM signaling pathway blockade in yeast – S. cerevisiae, Pdr1DBD-CYC8 efflux-inhibited sensitized strain, primary screen (AID 1298);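 further: 0% = DMSO untreated cells without growth and 100% = 10 µM 1-NA-PP1 full growth; higher means more yeast growth rescued from 5-FOA killing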; details: S. cerevisiae cbk1-as DSE1-URA3 strain, 5-FOA growth OD615, 2 d; at 50 µM; stronger effect = higher value
Compound,growth inhibition [1],growth inhibition [2],viability increase [3] [%],viability [4] [%],viability [5] [%],inhibition [6] [%],RAM network inhibition [7] [%]
O=C(c1ccco1)N1CCN=C1SCc1cccc(Cl)c1,-1.8%,14%,1.56,87.3,91.9,0.89,0.26
CCOC(=O)N1CCN(S(=O)(=O)c2cccc3nonc23)CC1,-9.77%,-27.6%,-1.56,90.5,92.2,1.68,5.47
Cc1ccc(N(CC(=O)NCc2cccnc2)S(C)(=O)=O)cc1C,-8.32%,-10.2%,-2.97,97.3,98.8,0.71,2.28
O=c1cc(N2CCOCC2)[nH]c(=O)n1-c1ccc(Cl)cc1,-5.36%,-6.01%,-1.67,105,97.2,1.17,1.09
Cc1ccc(CC2CC(=O)N(c3cc(C)on3)C2=O)cc1 (stereo not drawn),-17.8%,-19.9%,0.79,100,94,1.73,-0.79
CC(C)COC(=O)c1ccc(NC(=O)C2C3CCC(C3)C2C(=O)O)cc1 (stereo not drawn),-7.04%,-5.98%,0.09,87.4,90,0.68,0.37
O=C(OCN1C(=O)c2ccccc2C1=O)c1cccs1,-2.01%,-11.2%,-0.64,94.7,96.5,1.2,1.51
CCOC(=O)N1CCC(NC(=O)c2ccc(CS(=O)(=O)c3ccc(OC)cc3)o2)CC1,5.7%,-8.08%,-2.5,104,94.1,1.96,1.82
CCCOc1ccc(C2c3c(oc4cc(C)c(C)cc4c3=O)C(=O)N2CCCN(C)C)cc1OCC (stereo not drawn),-10.6%,-3.15%,-3.29,102,97.7,3.69,-0.16
CCc1c(C)sc(NC(=O)c2cccs2)c1C(=O)OC(C)C,-3.37%,5.3%,4.48,77.5,79.1,1.9,5.72
Cn1cccc1Cc1nnc(SCC(=O)N2CCCC2)n1CCc1ccccc1,1.38%,16.7%,-1.41,103,102,0.04,1.63
Nc1cccc(C(=O)Nc2ccc3nc(-c4cccnc4)[nH]c3c2)c1,-2%,-4.3%,-1.88,109,102,2.84,6.1
O=C(CS(=O)(=O)c1cn(Cc2ccccc2Cl)c2ccccc12)N1CCOCC1,-3.44%,2.78%,-4.39,79,76,3.23,5.08
COC(=O)c1sc2ccccc2c1N,1.37%,27.7%,-3.26,101,94.6,0.515,2.29
O=c1oc(-c2cccnc2)nc2ccccc12,-8.07%,-3.38%,-0.21,107,96.1,0.595,-0.11
CCCC(=O)c1ccc(N2CCOCC2)c(F)c1,-7.96%,-9.48%,5.59,98.7,98.2,-0.25,0.58
CCCCn1nc(NC(=O)c2cccs2)c2cc3ccccc3nc21,-22.7%,-8.93%,1.45,54.6,48.3,0.55,4.61
CCc1ccc(C2CC(c3ccc(C)cc3)Nc3nc(N)nn32)cc1 (stereo not drawn),-5.94%,-9.54%,2.61,106,93.6,2.66,8.09
O=C(CC1Oc2ccccc2NC1=O)NC1CC1 (stereo not drawn),-1.45%,-2.85%,0.91,108,93.5,3.03,-0.05
O=C1C2C3C=CC(CO)(O3)C2C(=O)N1c1ccccc1-c1ccccc1 (stereo not drawn),97.3% (active),100% (active),-4.39,93.7,92,0.13,-1.89
CC1CCCC(C)N1CCCNC(=O)c1cc2c(=O)n(C)c3ccccc3c2n1C (stereo not drawn),-11.5%,-10.6%,-6.03,68.9,71.5,-0.625,2.26
COCCNC(=O)C1CC(=O)N(c2ccc(F)c(Cl)c2)C1 (stereo not drawn),-2.14%,-4%,0.07,105,95.7,0.835,1.14
Cc1nn(-c2ccccc2)c2c1C(c1ccncc1)C(C#N)=C(N)O2 (stereo not drawn),-12.9%,-0.78%,-0.07,92.8,89.6,0.975,4.36
Cc1cc(NC(=O)CSc2nc3c([nH]c4ccccc43)c(=O)n2-c2cccc(C(F)(F)F)c2)no1,-8.72%,-3.21%,-4.01,75.1,66.7,2.41,1.08
